Experimental data from ChEMBL document CHEMBL2086340, “Synthesis and biological evaluation of 2-benzylamino-4(5)-(6-methylpyridin-2-yl)-5(4)-([1,2,4]triazolo[1,5-a]-pyridin-6-yl)thiazoles as transforming growth factor-β type 1 receptor kinase inhibitors” (Eur J Med Chem, 2012).

Legend:
Homo sapiens = organism: Homo sapiens; assay: Selectivity index, ratio of IC50 for human recombinant p38alpha to IC50 for human recombinant ALK5
Method in brief: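 Index is IC50(p38α)/IC50(ALK5), each from a radioisotopic ³³P protein kinase assay run by a contract lab. The p38α was untagged human recombinant protein expressed in E. coli and purified on Ni–NTH–agarose, with ATF2 as substrate. The ALK5 kinase domain was human recombinant GST-fusion protein from baculovirus-infected Sf9 cells, with casein as substrate.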

[1] = target: Mitogen-activated protein kinase 14 (Homo sapiens, UniProt Q16539); assay: Inhibition of human recombinant p38alpha expressed in Escherichia coli using ATF2 as a substrate by radioisotopic protein kinase assay
TGF-beta receptor type-1 = target: T1, TGF-beta receptor type-1 (Homo sapiens, UniProt P36897); assay: Inhibition of human recombinant GST-fused ALK5 expressed in Sf9 cells using casein as a substrate by radioisotopic protein kinase assay
T1 sequence (P36897 whole entry): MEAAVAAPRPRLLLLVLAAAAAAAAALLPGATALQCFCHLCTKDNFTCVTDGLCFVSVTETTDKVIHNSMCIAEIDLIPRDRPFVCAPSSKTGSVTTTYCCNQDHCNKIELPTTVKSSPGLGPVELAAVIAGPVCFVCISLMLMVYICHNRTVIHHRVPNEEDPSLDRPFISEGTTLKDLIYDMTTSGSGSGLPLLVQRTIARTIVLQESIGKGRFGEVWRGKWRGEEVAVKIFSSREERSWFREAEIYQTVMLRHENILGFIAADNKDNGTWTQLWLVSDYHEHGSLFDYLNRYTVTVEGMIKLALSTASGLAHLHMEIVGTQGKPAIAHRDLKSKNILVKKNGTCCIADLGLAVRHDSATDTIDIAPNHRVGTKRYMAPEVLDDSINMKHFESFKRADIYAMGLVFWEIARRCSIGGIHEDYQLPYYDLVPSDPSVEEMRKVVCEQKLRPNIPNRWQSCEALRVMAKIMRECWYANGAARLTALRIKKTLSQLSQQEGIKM

Mitogen-activated protein kinase 14, sequence (Q16539 whole entry, the tested form may be a part): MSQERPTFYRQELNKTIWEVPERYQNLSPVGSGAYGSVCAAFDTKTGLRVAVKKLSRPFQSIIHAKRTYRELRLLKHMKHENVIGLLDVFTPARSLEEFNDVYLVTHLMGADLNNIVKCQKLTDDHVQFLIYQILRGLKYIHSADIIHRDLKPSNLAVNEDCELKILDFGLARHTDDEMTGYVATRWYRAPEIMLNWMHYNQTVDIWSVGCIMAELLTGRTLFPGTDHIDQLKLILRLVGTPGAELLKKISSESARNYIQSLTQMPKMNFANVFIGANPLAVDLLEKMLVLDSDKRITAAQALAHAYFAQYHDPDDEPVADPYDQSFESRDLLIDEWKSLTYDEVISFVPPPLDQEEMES

Compound | Ratio IC50 (Homo sapiens) | IC50 [1] | IC50 (TGF-beta receptor type-1)
COc1cccc(CNc2nc(-c3cccc(C)n3)c(-c3ccc4ncnn4c3)s2)c1 | > 877 | > 10000 nM | 11.4 nM
Cc1cccc(-c2nc(NCc3cccc(OC(F)(F)F)c3)sc2-c2ccc3ncnn3c2)n1 | 383 | 7390 nM | 19.3 nM
COc1ccc(CNc2nc(-c3cccc(C)n3)c(-c3ccc4ncnn4c3)s2)cc1OC | > 210 | > 10000 nM | 47.7 nM
Cc1cccc(-c2nc(NCc3ccccc3OC(F)(F)F)sc2-c2ccc3ncnn3c2)n1 | > 279 | > 10000 nM | 35.9 nM
Cc1cccc(-c2nc(NCc3cc(F)cc(F)c3)sc2-c2ccc3ncnn3c2)n1 | 428 | 3820 nM | 8.92 nM
Cc1cccc(-c2sc(NCc3cccc(C#N)c3)nc2-c2ccc3ncnn3c2)n1 | > 398 | > 10000 nM | 25.1 nM
Cc1cccc(-c2nc(NCc3cccc(C(N)=O)c3)sc2-c2ccc3ncnn3c2)n1 | 455 | 6190 nM | 13.6 nM
Cc1cccc(-c2nc(NCc3cccc(C)c3C)sc2-c2ccc3ncnn3c2)n1 | > 452 | > 10000 nM | 22.1 nM
Cc1cccc(-c2sc(NCc3ccccc3F)nc2-c2ccc3ncnn3c2)n1 | > 472 | > 10000 nM | 21.2 nM
Cc1cccc(-c2sc(NCc3cccc(C(N)=O)c3)nc2-c2ccc3ncnn3c2)n1 | > 833 | > 10000 nM | 12 nM
COc1cccc(CNc2nc(-c3cccc(C)n3)c(-c3ccc4ncnn4c3)s2)c1OC | > 230 | > 10000 nM | 43.5 nM
COc1cc(CNc2nc(-c3cccc(C)n3)c(-c3ccc4ncnn4c3)s2)cc(OC)c1 | 484 | 7990 nM | 16.5 nM
Cc1cccc(-c2nc(NCc3cccc(Cl)c3Cl)sc2-c2ccc3ncnn3c2)n1 | > 292 | > 10000 nM | 34.3 nM
Cc1cccc(-c2nc(NCc3cccc(Cl)c3)sc2-c2ccc3ncnn3c2)n1 | 322 | 3280 nM | 10.2 nM
Cc1cccc(-c2nc(NCc3ccccc3F)sc2-c2ccc3ncnn3c2)n1 | > 962 | > 10000 nM | 10.4 nM
Cc1cccc(-c2[nH]c(Cc3cccc(C(N)=O)c3)nc2-c2ccc3nccnc3c2)n1 | 28 |  | 
Cc1cc(C)cc(CNc2nc(-c3cccc(C)n3)c(-c3ccc4ncnn4c3)s2)c1 | > 455 | > 10000 nM | 22 nM
Cc1cccc(-c2nc(NCc3ccccc3Cl)sc2-c2ccc3ncnn3c2)n1 | 378 | 5860 nM | 15.5 nM
Cc1cccc(-c2nc(NCc3ccc(Cl)c(Cl)c3)sc2-c2ccc3ncnn3c2)n1 | > 457 | > 10000 nM | 21.9 nM
Cc1cccc(-c2nc(NCc3cccc(C#N)c3)sc2-c2ccc3ncnn3c2)n1 | 408 | 3780 nM | 9.26 nM
Cc1cccc(-c2sc(NCc3ccccc3)nc2-c2ccc3ncnn3c2)n1 | 360 | 8820 nM | 24.5 nM
Cc1cccc(-c2nc(NCc3ccc(F)c(F)c3)sc2-c2ccc3ncnn3c2)n1 | 482 | 3580 nM | 7.43 nM
Cc1cccc(-c2nc(NCc3cccc(F)c3F)sc2-c2ccc3ncnn3c2)n1 | 245 | 7200 nM | 29.4 nM
Cc1cccc(-c2nc(NCc3cc(Cl)cc(Cl)c3)sc2-c2ccc3ncnn3c2)n1 | > 662 | > 10000 nM | 15.1 nM

Further lines, results first:

Ratio IC50 (Homo sapiens) | IC50 [1] | IC50 (TGF-beta receptor type-1) | Compound
1070 | 9200 nM | 8.61 nM | Cc1cccc(-c2nc(NCc3ccc(F)cc3)sc2-c2ccc3ncnn3c2)n1
> 325 | > 10000 nM | 30.8 nM | Cc1cccc(-c2nc(NCc3ccc(C#N)cc3)sc2-c2ccc3ncnn3c2)n1
> 389 | > 10000 nM | 25.7 nM | Cc1cccc(-c2nc(NCc3ccc(C(N)=O)cc3)sc2-c2ccc3ncnn3c2)n1
479 | 5370 nM | 11.2 nM | Cc1cccc(CNc2nc(-c3cccc(C)n3)c(-c3ccc4ncnn4c3)s2)c1
> 412 | > 10000 nM | 24.3 nM | COc1ccc(CNc2nc(-c3cccc(C)n3)c(-c3ccc4ncnn4c3)s2)cc1
489 | 5530 nM | 11.3 nM | Cc1cccc(-c2nc(NCc3ccccc3)sc2-c2ccc3ncnn3c2)n1
504 | 3530 nM | 7.01 nM | Cc1cccc(-c2nc(NCc3cccc(F)c3)sc2-c2ccc3ncnn3c2)n1
> 633 | > 10000 nM | 15.8 nM | Cc1cccc(-c2nc(NCc3ccc(Cl)cc3)sc2-c2ccc3ncnn3c2)n1
> 592 | > 10000 nM | 16.9 nM | Cc1cccc(-c2nc(NCc3ccccc3C)sc2-c2ccc3ncnn3c2)n1
> 1140 | > 10000 nM | 8.75 nM | Cc1ccc(CNc2nc(-c3cccc(C)n3)c(-c3ccc4ncnn4c3)s2)cc1
> 164 | > 10000 nM | 60.9 nM | Cc1cccc(-c2nc(NCc3ccc(OC(F)(F)F)cc3)sc2-c2ccc3ncnn3c2)n1
